Mdm2-MdmX inh = human Mdm2/MdmX binding inhibition. SaOS-2 split-luciferase Mdm2/MdmX complementation, luminescence. inhibition, % at 8 µM. 330,000 compounds, 3% hits. AID 485346;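 active = inhibition of at least 50% at 8 µM in the primary screen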
ABHD5-PLIN5 inh = ABHD5-PLIN5 protein interaction inhibition; Q00G26+Q8WTS1; Split G. princeps luciferase complementation, luminescence, 4 h; inhibition, % at 4 µM; 360,000 compounds, 0.78% hits; AID 602281;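 active = inhibition above the mean inhibition across every tested compound plus 3 SD, cut at about 22% in these data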;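 note: 0% = DMSO only wells and the 100% control is not disclosed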
Target sequence (Q00G26 whole entry, looked up): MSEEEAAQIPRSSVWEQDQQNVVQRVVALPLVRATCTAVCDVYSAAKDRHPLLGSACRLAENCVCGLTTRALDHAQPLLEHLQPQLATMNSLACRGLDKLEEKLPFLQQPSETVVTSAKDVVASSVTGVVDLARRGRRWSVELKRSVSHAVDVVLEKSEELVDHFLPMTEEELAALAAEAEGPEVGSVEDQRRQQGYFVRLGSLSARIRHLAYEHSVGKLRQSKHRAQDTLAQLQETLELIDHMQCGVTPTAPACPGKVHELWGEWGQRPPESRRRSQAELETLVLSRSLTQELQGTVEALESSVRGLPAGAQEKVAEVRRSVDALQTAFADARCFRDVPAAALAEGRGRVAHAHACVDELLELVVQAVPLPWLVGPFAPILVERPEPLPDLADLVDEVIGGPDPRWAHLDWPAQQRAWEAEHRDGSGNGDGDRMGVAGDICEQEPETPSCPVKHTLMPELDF
Target sequence (Q8WTS1 whole entry, looked up): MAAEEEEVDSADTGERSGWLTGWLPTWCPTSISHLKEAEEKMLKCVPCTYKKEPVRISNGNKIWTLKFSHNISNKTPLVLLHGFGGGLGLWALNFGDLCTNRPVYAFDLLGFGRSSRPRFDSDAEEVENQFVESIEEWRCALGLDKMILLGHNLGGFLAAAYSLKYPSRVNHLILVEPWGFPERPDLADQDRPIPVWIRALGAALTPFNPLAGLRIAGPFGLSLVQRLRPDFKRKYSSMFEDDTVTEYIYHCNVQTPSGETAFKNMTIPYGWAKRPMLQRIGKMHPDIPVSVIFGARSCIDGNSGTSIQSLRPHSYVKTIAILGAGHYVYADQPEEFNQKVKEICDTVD
XBP1 UPR activ = activators of adaptive arm of unfolded protein response (XBP1); CHO-XBP1 luciferase reporter, IRE1-XBP1 UPR activation, luminescence; percent of tunicamycin response, DMSO as zero; activation, % at 20 µM; 330,000 compounds, 0.33% hits; AID 463104;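 active = versus positive control, 20 µM dose yields 30% or more activation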;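 note: 100% = tunicamycin at 10 µg/mL and 0% = DMSO only wells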
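Assay system: CHO-XBP1 luciferase reporter cells; Schedule: 6 h treatment, 37 °C; Detection: glow luminescence from Steady-Glo reagent; Benchmarks: high control tunicamycin 10 µg/mL final, low control DMSO vehicle only.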
Granule exo inh = blocks lytic granule exocytosis. TALL-104 LAMP-1 surface exposure, flow cytometry; cells stimulated with thapsigargin and PMA. inhibition, % at 10 µM. 360,000 compounds, 0.66% hits. AID 651702;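 active = inhibition above about 55%, limit read from the data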
CHOP UPR activ = activators of apoptotic arm of unfolded protein response (CHOP); CHO-CHOP luciferase reporter, UPR activation, luminescence; percent of tunicamycin response over DMSO baseline; activation, % at 10 µM; 330,000 compounds, 0.34% hits;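 active = at 10 µM dose, activation of 40% or more, normalized to positive control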;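 note: 100% = tunicamycin at 10 µg/mL and 0% = DMSO alone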
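Test system: CHO CHOP reporter cells. Input: 500 CHO-CHOP cells per well. Medium: F12 with 10% FBS. Technique: luciferase luminescence. Measure: percent activation relative to tunicamycin control. Dosing: 10 µM compound, 0.5% DMSO. Timing: 16-18 h cell attachment, then 6 h compound exposure, 37 °C.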
Mdm2-MdmX conf = confirmation of human Mdm2/MdmX interaction inhibitors | inhibition, % at 8 µM | AID 489028 | 10,000 compounds, 55% hits | shares compounds with Mdm2-MdmX inh | Mdm2-MdmX binding, luminescent assay; in the data active = inhibition above about 40%
Full FLuc ctr = full-length luciferase inhibition in Mdm2/MdmX counter-screen; shares compounds with Mdm2-MdmX inh; SaOS-2 full-length luciferase counterscreen, luminescence; inhibition, % at 8 µM; 6,200 compounds, 77% hits; AID 504607;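 active = mean inhibition at 8 µM reaching about 37%, which flags the compound as non-specific, limit read from the data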;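 note: p53-null SaOS-2 cells with luciferase driven by a doxycycline-inducible promoter; compound on cells about two nights before reading with doxycycline added after day one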
Starred values were filed as active, the others as inactive; x = no result given. Hits are enriched below; roughly 4% of the tested compounds scored in any of these assays.

SMILES	Mdm2-MdmX inh	ABHD5-PLIN5 inh	XBP1 UPR activ	Granule exo inh	CHOP UPR activ	Mdm2-MdmX conf	Full FLuc ctr
Cc1cc(C(=O)Nc2cccc(NC(=O)c3ccco3)c2)ccc1[N+](=O)[O-]	37	2	1	-2	1	x	x
COc1cc(-c2cc(C(=O)Nc3ccc(S(=O)(=O)NCc4ccco4)cc3)c3ccccc3n2)cc(OC)c1OC	63*	8	0	1	7	77*	50*
COc1ccc(-c2cc(C(=O)Nc3ccccc3N3CCOCC3)c3ccccc3n2)cc1OC	53*	7	13	6	-2	58*	75*
CN(C)c1ccc(C(=O)/C=C/c2cccnc2)cc1	20	18	-9	16	5	x	x
Cc1ccc(C(=O)N/C(=C\c2ccc(-c3cc(Cl)ccc3Cl)o2)C(=O)NCc2cccnc2)cc1	14	2	4	7	1	x	x
Cc1ccnc(NC(=O)CSc2cc(=O)n(C)c3ccccc23)c1	83*	-1	-3	-2	-2	76*	127*
O=C(c1ccco1)N1CCN(C(=O)c2ccc(-c3ccc([N+](=O)[O-])cc3)o2)CC1	3	10	-1	0	1	x	x
COC(=O)CC1COc2ccccc2N1S(=O)(=O)c1ccc(OC)cc1 (centres undefined)	55*	-9	-1	-8	1	51*	61*
COc1ccc(/C=C2\SC(=S)N(CCCC(=O)Nc3ccccn3)C2=O)cc1OC	63*	-2	-4	-3	-2	52*	76*
CCOC(=O)c1sc(NC(=O)CN2C(=O)c3cccc4cccc(c34)C2=O)nc1C	73*	6	-4	1	0	13	x
CC(C)CC(=O)c1c(O)c(C=O)c(O)c2c1O[C@@]1(C)[C@@H](C2)C[C@H]2C[C@@H]1C2(C)C	59*	-5	10	-4	6	-3	x
Cc1ccc(COc2ccc(/C=N/NC(=O)c3nnn(-c4nonc4N)c3COc3ccc(F)cc3)cc2)cc1	41	2	16	-5	13	x	x
O=[N+]([O-])c1ccc(NC(=S)NCc2ccncc2)cc1	5	-1	-3	2	-1	x	x
COc1ccc(CC(=O)Nc2cccc(-c3nnc(-c4ccco4)o3)c2)cc1	26	-5	1	-1	0	x	x
Cc1ccccc1C(=O)Nc1ccc2c(c1)CCCN2C(=O)c1cccs1	84*	1	-2	14	1	68*	40*
Cn1cccc1/C=N/NC(=O)c1sc2cc(Cl)ccc2c1Cl	73*	x	1	x	4	36	48*
CCN1C2=C(C(=O)CCC2)C(c2ccc(O)c(Br)c2)C2=C1CCCC2=O	-2	0	-1	-6	1	x	x
CC(C)N1C(=O)S/C(=C\c2ccc(-c3ccc(Cl)c(C(=O)O)c3)o2)C1=O	-116	7	4	-7	3	x	x
O=C(CN1C(=O)c2ccccc2S1(=O)=O)c1ccc(F)cc1	83*	-7	-10	-5	-7	68*	81*
O=C(NNC(=O)C12CC3CC(CC(C3)C1)C2)c1ccccc1O	53*	10	-1	-1	2	17	x
NC1=NC(=Nc2ccc(Cl)cc2)c2ccccc21	55*	1	5	-4	6	-12	x
O=C(COC(=O)COc1ccccc1)NCc1ccco1	-6	8	-2	-13	0	x	x
C=CCC[C@H](Cc1ccc(F)cc1)C(=O)OC[C@H](Cc1c[nH]c2ccccc12)NC(=O)[C@@H](CC=C)CC(=O)N[C@@H](CO)Cc1ccccc1	77*	-3	14	-4	11	42*	49*
CC1CCN(C(=O)C(NS(=O)(=O)c2cccc3nsnc23)C(C)C)CC1 (centres undefined)	4	0	-6	-4	0	x	x
CC(=O)C1=C(O)CC(c2ccccc2)CC1=NCCc1c(C)[nH]c2ccc(C)cc12 (centres undefined)	-13	-1	-4	0	-1	x	x
SMILES	Mdm2-MdmX inh	ABHD5-PLIN5 inh	XBP1 UPR activ	Granule exo inh	CHOP UPR activ	Mdm2-MdmX conf	Full FLuc ctr
COC(=O)c1c(-c2ccsc2)sc2ccc(-c3cc(OC)c(OC)c(OC)c3)cc12	64*	-4	3	3	1	33	x
CCCCN(C)CC(O)Cn1cc(/C=C/C(=O)c2ccc(OCC)cc2)c2ccccc21 (centres undefined)	69*	x	11	x	4	19	x
O=C(c1ccc(S(=O)(=O)c2ccccc2Cl)c([N+](=O)[O-])c1)N1CCCCCC1	51*	-1	-3	-6	0	25	x
CCOC(=O)C(CC)(CC)C(=O)/C=C/c1ccc(Br)cc1	71*	18	6	1	0	39	66*
COc1ccccc1/C=C/C(=O)c1ccc(NC(C)=O)cc1	63*	11	-1	-5	7	52*	59*
CN1CCN(Cc2c(O)ccc3cc(Br)ccc23)CC1	51*	x	-3	x	0	8	x
CCCn1nnc(NC(=O)/C=C/c2ccc(C(C)C)cc2)n1	0	-25	1	-4	1	x	x
O=C(NNC(=O)C(c1ccccc1)c1ccccc1)c1cccs1	-25	-1	1	-4	-1	x	x
CCc1cc(C(=O)Cc2nc3ccccc3s2)c(O)cc1OCC(=O)O	32	2	0	-3	1	x	x
O=S(=O)(c1ccc(Cl)cc1)N1c2ccccc2Oc2nc3ccccc3nc21	27	-6	6	6	-1	x	x
Cc1c(-n2c(SCC(=O)O)nnc2-c2ccccc2Cl)c(=O)n(-c2ccccc2)n1C	16	5	0	0	-3	x	x
CC1(C)CC(=O)C2=C(C1)OC1=C(C(=O)CC(C)(C)C1)C2c1ccccc1Cl	x	-2	x	-8	x	x	x
CCOC(=O)N1CCC(NC(=O)CCN2C(=O)C3C4C=CC(C4)C3C2=O)CC1 (centres undefined)	5	-6	-2	0	0	x	x
CCN(c1ccccc1)S(=O)(=O)c1ccc(C(=O)NC2CCN(Cc3ccccc3)CC2)cc1	54*	4	-3	7	8	55*	57*
O=C1[C@H]2[C@@H](c3ccc(F)cc3)N3C(=O)N(c4cccc(F)c4)C(=O)[C@@]3(Cc3ccccc3)[C@H]2C(=O)N1C1CCCCC1	29	-10	-1	-3	-1	x	x
CCc1ccc(-c2nc(CN3CCC(C(=O)NCc4ccccc4OC)CC3)c(C)o2)cc1	57*	5	5	13	3	25	x
